Key:
Blood = assay: Inhibition of LPS-induced TNFalpha production in human whole blood by immunoassay; format: functional, tissue-based
How it was run: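 Human whole blood from consenting volunteers, 988 µL aliquots, was mixed with compound in DMSO and LPS at a final 10 µg/mL, then incubated 6 h at 37 °C. Samples were chilled and spun, and plasma TNFα was measured by immunoassay. Percent inhibition was taken relative to LPS control after subtracting the unstimulated negative control. IC50 from N = 3–4.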

Mus musculus [1] = assay: Inhibition of LPS-induced TNFalpha production in orally dosed mouse after 1 hr by ELISA; format: functional; settings: po, read-out: ID50 (the source's name)
How it was run: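 Mice fasted overnight (water allowed), then given compound orally as a suspension in 0.5% CMC at 10 mL/kg; controls received vehicle alone. 30 min later LPS in saline was injected i.v. at 0.45 mg/10 mL/kg; normal mice got saline. After 1 h, heparinised vena cava blood was spun and plasma TNFα measured by ELISA. % inhibition was taken against normal and control mice; ID50 derived. N = 5.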

Mus musculus [2] = assay: Inhibition of LPS-induced TNFalpha production in mouse at 50 mg/kg, po after 1 hr by ELISA; format: functional
How it was run: (§1)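 Mice were fasted overnight with water allowed. Compound was given orally as a suspension in 0.5% CMC at 10 mL/kg. After 30 min, LPS in saline was injected iv at 0.45 mg/10 mL/kg. Heparinized vena cava blood was drawn 1 h later and plasma TNFα measured by ELISA. Percent inhibition was taken versus vehicle/LPS control after subtracting normal mice. N = 5.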

Mus musculus [3] = assay: Inhibition of LPS-induced TNFalpha production in mouse at 20 mg/kg, po after 1 hr by ELISA; format: functional; how it was run: as §1

Row | IC50 (Blood) [µM] | Structure (SMILES) | other results
1 | > 30 | NCc1c[nH]c(-c2ccc(F)cc2)c1-c1ccncc1 | –
2 | 13.8 | NCCCCc1c[nH]c(-c2ccc(F)cc2)c1-c1ccncc1 | –
3 | 22.4 | CN(C)CCCc1c[nH]c(-c2ccc(F)cc2)c1-c1ccncc1 | –
4 | > 30 | Fc1ccc(-c2[nH]cc(CCCN3CCN(Cc4ccccc4)CC3)c2-c2ccncc2)cc1 | –
5 | > 30 | Fc1ccc(-c2[nH]cc(CCCN3CCSCC3)c2-c2ccncc2)cc1 | –
6 | > 30 | Fc1ccc(-c2[nH]cc(-c3ccncc3)c2-c2ccncc2)cc1 | inhibition in vivo at 50 mg/kg (Mus musculus [2]): 24.5%
7 | 28.4 | Fc1ccc(-c2[nH]cc(CCCN3CCCCC3)c2-c2ccncc2)cc1 | –
8 | 2.98 | Fc1ccc(-c2[nH]cc(C3CCNCC3)c2-c2ccncc2)cc1 | ED50 (Mus musculus [1]): 17.9 mg/kg
9 | > 30 | CC(=O)NCCCc1c[nH]c(-c2ccc(F)cc2)c1-c1ccncc1 | –
10 | 14.7 | CNCCCc1c[nH]c(-c2ccc(F)cc2)c1-c1ccncc1 | –
11 | > 30 | OC1(c2c[nH]c(-c3ccc(F)cc3)c2-c2ccncc2)CCNCC1 | inhibition in vivo at 20 mg/kg (Mus musculus [3]): -2.7%
12 | > 30 | CN1CCN(CCCc2c[nH]c(-c3ccc(F)cc3)c2-c2ccncc2)CC1 | –
13 | > 30 | Fc1ccc(-c2[nH]cc(CCCN3CCOCC3)c2-c2ccncc2)cc1 | –
14 | > 30 | Fc1ccc(-c2[nH]cc(CCCN3CCNCC3)c2-c2ccncc2)cc1 | –
15 | 4.76 | NCCCc1c[nH]c(-c2ccc(F)cc2)c1-c1ccncc1 | –

Row | Structure (SMILES) | IC50 (Blood) [µM] | other results
16 | Fc1ccc(-c2[nH]cc(C3=CCNCC3)c2-c2ccncc2)cc1 | 1.86 | ED50 (Mus musculus [1]): 5.98 mg/kg
17 | C[S+]([O-])c1ccc(-c2nc(-c3ccc(F)cc3)c(-c3ccncc3)[nH]2)cc1 (configuration not stated) [SB-203580] | 6.4 | ED50 (Mus musculus [1]): 27.9 mg/kg
